The values that follow come from ChEMBL document CHEMBL1151420 (Antimicrob Agents Chemother, 2007).

The structures appear in SMILES notation. Converted amounts (≈) assume the structure as drawn.

Series [1] deals with Equus caballus. Put plainly: fCmax in horse at 20 mg/kg, po administered as single dose. Particulars: in vivo. Type of series: ADME, organism-based. The arrangement: dose 20 mg/kg, route oral. In outline:
(§1)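 Horses (six, A–F) were dosed once intragastrically by nasogastric tube with 20 mg/kg of crushed tablets suspended in 100 ml tap water, followed by a ≥200 ml water flush. Heparinized plasma was sampled at 0 and from 20 min to 30 h and stored at –70°C. Unbound drug was isolated by 30 kDa ultrafiltration with ganciclovir internal standard and measured by LC-MS/MS (LOQ 5 ng/ml). Parameters were derived noncompartmentally.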

Series [2] in a line: Solubility at pH 2.3 to 9.2. Particulars: buffer. Type of series: physicochemical.
A short description of series [3]: Distribution coefficient, log P of the compound. Type of series: physicochemical. The settings on record: octanol/water.
The species entered for series [4] is Equus caballus. Nature of the series: Renal toxicity in horse assessed as changes in creatinine level. Type of series: organism-based. Particulars: in vivo. In a few lines: (§2)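 Blood was drawn once daily on the day before, the day of, and the day after drug administration. Plasma urea and creatinine were measured to assess kidney function.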
The nature of series [5]: Free mean residence time in horse at 10 mg/kg, iv after 1 hr by three-compartmental study. On the set-up: dose 10 mg/kg, route intravenous. Type of series: ADME, organism-based, Equus caballus. The settings on record: in vivo.
Series [6] concerns Equus caballus. Put plainly: fAUC in horse at 10 mg/kg, iv after 1 hr by three-compartmental study. Type of series: ADME, organism-based. On the set-up: dose 10 mg/kg, route intravenous. The settings on record: in vivo.
Series [7] deals with Equus caballus. Put plainly: fCmax in horse at 10 mg/kg, iv after 1 hr by three-compartmental study. Type of series: ADME, organism-based. The arrangement: dose 10 mg/kg, route intravenous. Particulars: in vivo.
Series [8] can be described thus: Oral bioavailability in horse at 20 mg/kg administered as single dose. Type of series: ADME, organism-based, Equus caballus. The settings on record: in vivo. In a few lines: (§3)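 Single 20 mg/kg dose of crushed tablets suspended in 100 ml tap water, given by nasogastric tube and flushed with at least 200 ml water. Plasma sampled from 20 min to 30 h. Total concentration measured by HPLC-fluorescence (LOQ 50 ng/ml). Noncompartmental analysis; absolute F was calculated against the i.v. data.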

A short description of series [9]: Plasma concentration in horse at 20 mg/kg, po administered as single dose after 5 hrs. Type of series: ADME, organism-based, Equus caballus. The arrangement: dose 20 mg/kg, route oral. In a few lines:
as §3

Series [10] is described as follows: Total mean residence time in horse at 10 mg/kg, iv after 1 hr by two-compartmental study. The arrangement: dose 10 mg/kg, route intravenous. Type of series: ADME, organism-based, Equus caballus. Particulars: in vivo.
Series [11] is described as follows: Mean residence time in iv dosed adult horse. Type of series: ADME, organism-based, Equus caballus. The settings on record: in vivo.
Series [12] relates to Equus caballus. Put plainly: fAUC in horse at 20 mg/kg, po administered as single dose. Type of series: ADME, organism-based. On the set-up: dose 20 mg/kg, route oral. Particulars: in vivo. In a few lines: as §1
Series [13] in a line: Total Cmax in horse at 10 mg/kg, iv after 1 hr by two-compartmental study. Type of series: ADME, organism-based, Equus caballus. On the set-up: dose 10 mg/kg, route intravenous. The settings on record: in vivo.
Series [14] can be described thus: Cmax in iv dosed adult horse. The settings on record: in vivo. On the set-up: route intravenous. Type of series: ADME, organism-based, Equus caballus.
For series [15], the species on record is Equus caballus. Nature of the series: Renal toxicity in horse assessed as changes in urea level. Particulars: in vivo. Type of series: organism-based. In a few lines:
as §2

Series [16] in a line: Cmax in horse at 10 mg/kg, iv after 15 mins. Type of series: ADME, organism-based, Equus caballus. On the set-up: dose 10 mg/kg, route intravenous. The settings on record: in vivo.
Series [17] concerns Equid alphaherpesvirus 1. Put plainly: Antiviral activity against EHV1 assessed as inhibition of plaque formation. Type of series: functional, organism-based.

For `Nc1nc2c(ncn2COCCO)c(=O)[nH]1` [ACYCLOVIR], the values for the fCmax in [1] and in [7] were 0.4 µg/mL and 10.5 µg/mL, respectively. Moreover, the solubility (in general, the concentration that dissolves in the medium under given conditions) in [2] was found to be 1000 µg/mL (≈ 4440 µM). Also, the logP (in general, a log measure of how a compound divides between an organic and an aqueous phase) in series [3] is -1.59. The Activity entry in series [4] and in series [15] was “Non-toxic” in each case. Also, the MRT (in general, a mean duration of stay, worked out from the concentration-time curve) in series [5] came to 23.1 h; in series [10], 5.38 h; in series [11] it was 7.09 h. The results for the fAUC in [6] and in [12] were 24600 ng·h/mL and 3530 ng·h/mL, respectively. The bioavailability (in general, the share of a dose that reaches the circulation, judged against a reference dose that is usually intravenous) in [8] is 2.8%. In addition, the concentration at 5 h in series [9] turned out to be 50 ng/mL. Further, the Cmax – broadly, the highest concentration seen after dosing – is 10700 ng/mL in series [13], 10400 ng/mL in series [14] and 46200 ng/mL in [16]. For the same compound, in series [17], the EC50 (commonly the concentration needed to bring the measured effect to its halfway point) was 1.7 µg/mL (≈ 7.55 µM).
`CC(C)[C@H](N)C(=O)OCCOCn1cnc2c(=O)[nH]c(N)nc21` [VALACYCLOVIR]: in series [1], the fCmax turned out to be 4.76 µg/mL. Moreover, the fAUC in series [12] was determined as 14900 ng·h/mL.
